According to ChEMBL document CHEMBL1255444, “In vitro antibacterial activities of JNJ-Q2, a new broad-spectrum fluoroquinolone” (Antimicrob Agents Chemother, 2010):
Converted amounts (≈) assume the structure as drawn.

What was measured:
Assay type in all cases: functional
Streptococcus pneumoniae [1] = assay: Antibacterial activity against Streptococcus pneumoniae isolate OC6585 by broth microdilution method
Outline: (§1)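 CLSI M07-A7 broth microdilution MIC. Medium was cation-adjusted Mueller-Hinton broth. For S. pneumoniae it was Mueller-Hinton supplemented with 5% lysed horse blood. CLSI quality-control strains were included as appropriate.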

Streptococcus pneumoniae [2] = assay: Antibacterial activity against Streptococcus pneumoniae isolate OC6790 by broth microdilution method; outline: as §1
Streptococcus pneumoniae [3] = assay: Antibacterial activity against Streptococcus pneumoniae ATCC 49619 by broth microdilution method
Outline: (§2)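 MICs by CLSI M07-A7 broth microdilution in cation-adjusted Mueller-Hinton medium. For S. pneumoniae the medium was supplemented with 5% lysed horse blood. CLSI quality control strains were run alongside as appropriate.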

Proteus mirabilis = assay: Antibacterial activity against Proteus mirabilis by broth microdilution method; outline: as §2
Streptococcus pneumoniae [4] = assay: Antibacterial activity against Streptococcus pneumoniae isolate OC6608 by broth microdilution method; outline: as §1
Staphylococcus aureus [5] = assay: Antibacterial activity against methicillin-resistant Staphylococcus aureus isolate OC11696 by broth microdilution method; outline: as §1
Streptococcus agalactiae = assay: Antibacterial activity against Streptococcus agalactiae by broth microdilution method; outline: as §2
Staphylococcus aureus [6] = assay: Antibacterial activity against methicillin-resistant Staphylococcus aureus isolate OC11223 by broth microdilution method; outline: as §1
Staphylococcus aureus [7] = assay: Antibacterial activity against methicillin-susceptible Staphylococcus aureus by broth microdilution method
Staphylococcus aureus [8] = assay: Antibacterial activity against Staphylococcus aureus […] by broth microdilution method; outline: as §1
Providencia stuartii = assay: Antibacterial activity against Providencia stuartii by broth microdilution method; outline: as §2
Staphylococcus aureus [9] = assay: Antibacterial activity against methicillin-resistant Staphylococcus aureus isolate OC8530 harboring gyrA S84L and parC I143V mutant gene by broth microdilution method
Outline: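 CLSI M07-A7 broth microdilution MIC in cation-adjusted Mueller-Hinton medium. For S. pneumoniae the medium was supplemented with 5% lysed horse blood. CLSI quality-control strains were included as appropriate.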

Staphylococcus aureus [10] = assay: Antibacterial activity against methicillin-resistant Staphylococcus aureus isolate OC12501 by broth microdilution method; outline: as §1
[11] = test system: Staphylococcus epidermidis; assay: Antibacterial activity against methicillin-susceptible Staphylococcus epidermidis by broth microdilution method
Serratia marcescens = assay: Antibacterial activity against Serratia marcescens by broth microdilution method; outline: as §2
Pseudomonas aeruginosa = assay: Antibacterial activity against Pseudomonas aeruginosa ATCC 27853 by broth microdilution method; outline: as §2
[12] = test system: Staphylococcus epidermidis; assay: Antibacterial activity against methicillin-resistant Staphylococcus epidermidis by broth microdilution method
[13] = test system: Staphylococcus epidermidis; assay: Antibacterial activity against methicillin-, ciprofloxacin-resistant Staphylococcus epidermidis by broth microdilution method
Streptococcus pneumoniae [14] = assay: Antibacterial activity against Streptococcus pneumoniae R6 by agar dilution method
Outline: (§3)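 MICs for the resistance-selection studies were determined by CLSI agar dilution on Mueller-Hinton medium. For S. pneumoniae the medium was supplemented with 5% lysed horse blood. For MRSA fluctuation-assay strains an arithmetic agar dilution scheme was used for a more precise MIC.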

Streptococcus pneumoniae [15] = assay: Antibacterial activity against Streptococcus pneumoniae OC7453 harboring gyrA S81F mutant gene by agar dilution method; outline: as §3
Moraxella catarrhalis = assay: Antibacterial activity against Moraxella catarrhalis by broth microdilution method; outline: as §2
Staphylococcus aureus [16] = assay: Antibacterial activity against methicillin-resistant Staphylococcus aureus isolate OC2838 by broth microdilution method; outline: as §1
Streptococcus pneumoniae [17] = assay: Antibacterial activity against Streptococcus pneumoniae OC6755 harboring gyrA S81F and parC S79Y mutant gene by agar dilution method; outline: as §3
Staphylococcus aureus [18] = assay: Antibacterial activity against methicillin-resistant Staphylococcus aureus isolate OC11521 harboring gyrA S84L/S85P, parC E84G mutant gene by broth microdilution method; outline: as §1
Streptococcus pneumoniae [19] = assay: Antibacterial activity against Streptococcus pneumoniae isolate OC6610 by broth microdilution method; outline: as §1
Streptococcus pyogenes = assay: Antibacterial activity against Streptococcus pyogenes by broth microdilution method; outline: as §2
Staphylococcus aureus [20] = assay: Antibacterial activity against methicillin-, ciprofloxacin-resistant Staphylococcus aureus by broth microdilution method; outline: as §1
Enterococcus faecalis = assay: Antibacterial activity against Enterococcus faecalis ATCC 29212 by broth microdilution method; outline: as §2
[21] = Antibacterial activity against Streptococcus sp. group C by broth microdilution method
Outline: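 MICs by broth microdilution following CLSI M07-A7 in cation-adjusted Mueller-Hinton medium, using isolates from the J&JPRD culture collection. CLSI quality control strains were included as appropriate.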

Streptococcus pneumoniae [22] = assay: Antibacterial activity against Streptococcus pneumoniae isolate OC7348 by broth microdilution method; outline: as §1
Enterococcus faecium = assay: Antibacterial activity against Enterococcus faecium by broth microdilution method; outline: as §2
Streptococcus pneumoniae [23] = assay: Antibacterial activity against Streptococcus pneumoniae isolate OC5462 by broth microdilution method; outline: as §1
Citrobacter freundii = assay: Antibacterial activity against Citrobacter freundii by broth microdilution method; outline: as §2
Klebsiella aerogenes = assay: Antibacterial activity against Enterobacter aerogenes by broth microdilution method; outline: as §2
Escherichia coli = assay: Antibacterial activity against ciprofloxacin-resistant Escherichia coli by broth microdilution method; outline: as §1
Streptococcus pneumoniae [24] = assay: Antibacterial activity against Streptococcus pneumoniae isolate OC7376 by broth microdilution method; outline: as §1
Haemophilus influenzae = assay: Antibacterial activity against Haemophilus influenzae by broth microdilution method; outline: as §2
Streptococcus pneumoniae [25] = assay: Antibacterial activity against Streptococcus pneumoniae isolate OC7368 by broth microdilution method; outline: as §1
Streptococcus pneumoniae [26] = assay: Antibacterial activity against Streptococcus pneumoniae isolate OC7189 by broth microdilution method; outline: as §1
Staphylococcus aureus [27] = assay: Antibacterial activity against methicillin-resistant Staphylococcus aureus isolate OC17042 harboring gyrA S84L/G106D, parC S80F and parE D732N mutant gene by broth microdilution method; outline: as §1
Staphylococcus aureus [28] = assay: Antibacterial activity against methicillin-resistant Staphylococcus aureus isolate OC4222 harboring gyrA S84L and parC S80F mutant gene by broth microdilution method; outline: as §1
Staphylococcus aureus [29] = assay: Antibacterial activity against methicillin-resistant Staphylococcus aureus by broth microdilution method; outline: as §1
Streptococcus pneumoniae [30] = assay: Antibacterial activity against Streptococcus pneumoniae OC7452 harboring parC S79Y mutant gene by agar dilution method; outline: as §3

With COc1c(N2C[C@@H]3CCCN[C@@H]3C2)c(F)cc2c(=O)c(C(=O)O)cn(C3CC3)c12 [MOXIFLOXACIN] as the molecule, how does the MIC (Streptococcus pneumoniae [1]) read?
Its MIC is 8 µg/mL (≈ 19.9 µM).

And the MIC (Streptococcus pneumoniae [2])?
Its MIC is 4 µg/mL (≈ 9.96 µM).

And the MIC50 (Streptococcus pneumoniae [3])?
Its MIC50 is 0.25 µg/mL (≈ 0.623 µM).

What about the MIC90 (Streptococcus pneumoniae [3]) of the same molecule?
Its MIC90 is 4 µg/mL (≈ 9.96 µM).

And the MIC50 (Proteus mirabilis)?
The MIC50 was 0.5 µg/mL (≈ 1.25 µM).

What about the MIC90 (Proteus mirabilis) of the same molecule?
Its MIC90 is 0.5 µg/mL (≈ 1.25 µM).

And the MIC (Streptococcus pneumoniae [4])?
Its MIC is 2 µg/mL (≈ 4.98 µM).

And the MIC (Staphylococcus aureus [5])?
Its MIC is 1 µg/mL (≈ 2.49 µM).

And the MIC50 (Streptococcus agalactiae)?
The MIC50 was 0.25 µg/mL (≈ 0.623 µM).

What about the MIC90 (Streptococcus agalactiae) of the same molecule?
The MIC90 was 0.25 µg/mL (≈ 0.623 µM).

And the MIC (Staphylococcus aureus [6])?
The MIC was 0.06 µg/mL (≈ 0.149 µM).

What about the MIC (Staphylococcus aureus [7]) of the same molecule?
The MIC was 0.06 µg/mL (≈ 0.149 µM).

And the MIC50 (Staphylococcus aureus [7])?
Its MIC50 is 0.06 µg/mL (≈ 0.149 µM).

What about the MIC50 (Staphylococcus aureus [8]) of the same molecule?
The MIC50 was 2 µg/mL (≈ 4.98 µM).

And the MIC90 (Staphylococcus aureus [8])?
Its MIC90 is 8 µg/mL (≈ 19.9 µM).

What about the MIC50 (Providencia stuartii) of the same molecule?
The MIC50 was 32 µg/mL (≈ 79.7 µM).

And the MIC90 (Providencia stuartii)?
The MIC90 was 64 µg/mL (≈ 159 µM).

And the MIC (Staphylococcus aureus [9])?
The MIC was 2 µg/mL (≈ 4.98 µM).

What about the MIC (Staphylococcus aureus [10]) of the same molecule?
Its MIC is 1 µg/mL (≈ 2.49 µM).

And the MIC50 [11]?
Its MIC50 is 0.06 µg/mL (≈ 0.149 µM).

What about the MIC50 (Serratia marcescens) of the same molecule?
Its MIC50 is 0.5 µg/mL (≈ 1.25 µM).

What about the MIC90 (Serratia marcescens) of the same molecule?
Its MIC90 is 1 µg/mL (≈ 2.49 µM).

And the MIC50 (Pseudomonas aeruginosa)?
Its MIC50 is 2 µg/mL (≈ 4.98 µM).

And the MIC90 (Pseudomonas aeruginosa)?
The MIC90 was 4 µg/mL (≈ 9.96 µM).

And the MIC50 [12]?
The MIC50 was 2 µg/mL (≈ 4.98 µM).

What about the MIC90 [12] of the same molecule?
Its MIC90 is 4 µg/mL (≈ 9.96 µM).

What about the MIC50 [13] of the same molecule?
Its MIC50 is 2 µg/mL (≈ 4.98 µM).

And the MIC90 [13]?
The MIC90 was 4 µg/mL (≈ 9.96 µM).

And the MIC (Streptococcus pneumoniae [14])?
The MIC was 0.12 µg/mL (≈ 0.299 µM).

And the MIC (Streptococcus pneumoniae [15])?
Its MIC is 0.5 µg/mL (≈ 1.25 µM).

And the MIC (Moraxella catarrhalis)?
Its MIC is 0.06 µg/mL (≈ 0.149 µM).

What about the MIC50 (Moraxella catarrhalis) of the same molecule?
Its MIC50 is 0.06 µg/mL (≈ 0.149 µM).

And the MIC90 (Moraxella catarrhalis)?
Its MIC90 is 0.06 µg/mL (≈ 0.149 µM).

And the MIC (Staphylococcus aureus [16])?
The MIC was 4 µg/mL (≈ 9.96 µM).

What about the MIC (Streptococcus pneumoniae [17]) of the same molecule?
The MIC was 8 µg/mL (≈ 19.9 µM).

What about the MIC (Staphylococcus aureus [18]) of the same molecule?
The MIC was 32 µg/mL (≈ 79.7 µM).

What about the MIC (Streptococcus pneumoniae [19]) of the same molecule?
The MIC was 16 µg/mL (≈ 39.9 µM).

What about the MIC (Streptococcus pyogenes) of the same molecule?
The MIC was 0.12 µg/mL (≈ 0.299 µM).

And the MIC50 (Streptococcus pyogenes)?
The MIC50 was 0.12 µg/mL (≈ 0.299 µM).

And the MIC90 (Streptococcus pyogenes)?
The MIC90 was 0.25 µg/mL (≈ 0.623 µM).

What about the MIC50 (Staphylococcus aureus [20]) of the same molecule?
Its MIC50 is 4 µg/mL (≈ 9.96 µM).

What about the MIC90 (Staphylococcus aureus [20]) of the same molecule?
The MIC90 was 8 µg/mL (≈ 19.9 µM).

And the MIC (Enterococcus faecalis)?
The MIC was 0.25 µg/mL (≈ 0.623 µM).

What about the MIC50 (Enterococcus faecalis) of the same molecule?
The MIC50 was 0.25 µg/mL (≈ 0.623 µM).

What about the MIC90 (Enterococcus faecalis) of the same molecule?
The MIC90 was 16 µg/mL (≈ 39.9 µM).

And the MIC50 [21]?
Its MIC50 is 0.12 µg/mL (≈ 0.299 µM).

What about the MIC90 [21] of the same molecule?
The MIC90 was 0.25 µg/mL (≈ 0.623 µM).

And the MIC (Streptococcus pneumoniae [22])?
Its MIC is 8 µg/mL (≈ 19.9 µM).

What about the MIC50 (Enterococcus faecium) of the same molecule?
The MIC50 was 4 µg/mL (≈ 9.96 µM).

What about the MIC90 (Enterococcus faecium) of the same molecule?
The MIC90 was > 16 µg/mL.

What about the MIC (Streptococcus pneumoniae [23]) of the same molecule?
Its MIC is 1 µg/mL (≈ 2.49 µM).

What about the MIC50 (Citrobacter freundii) of the same molecule?
The MIC50 was 2 µg/mL (≈ 4.98 µM).

And the MIC90 (Citrobacter freundii)?
Its MIC90 is > 8 µg/mL.

What about the MIC50 (Klebsiella aerogenes) of the same molecule?
Its MIC50 is 0.12 µg/mL (≈ 0.299 µM).

What about the MIC90 (Klebsiella aerogenes) of the same molecule?
Its MIC90 is 0.25 µg/mL (≈ 0.623 µM).

And the MIC50 (Escherichia coli)?
Its MIC50 is 32 µg/mL (≈ 79.7 µM).

And the MIC90 (Escherichia coli)?
Its MIC90 is 128 µg/mL (≈ 319 µM).

And the MIC (Streptococcus pneumoniae [24])?
The MIC was 2 µg/mL (≈ 4.98 µM).

What about the MIC50 (Haemophilus influenzae) of the same molecule?
Its MIC50 is 0.015 µg/mL (≈ 0.0374 µM).

What about the MIC90 (Haemophilus influenzae) of the same molecule?
The MIC90 was 0.03 µg/mL (≈ 0.0747 µM).

What about the MIC (Streptococcus pneumoniae [25]) of the same molecule?
Its MIC is 4 µg/mL (≈ 9.96 µM).

What about the MIC (Streptococcus pneumoniae [26]) of the same molecule?
Its MIC is 0.25 µg/mL (≈ 0.623 µM).

What about the MIC (Staphylococcus aureus [27]) of the same molecule?
Its MIC is 8 µg/mL (≈ 19.9 µM).

What about the MIC (Staphylococcus aureus [28]) of the same molecule?
Its MIC is 2 µg/mL (≈ 4.98 µM).

What about the MIC50 (Staphylococcus aureus [29]) of the same molecule?
Its MIC50 is 2 µg/mL (≈ 4.98 µM).

And the MIC90 (Staphylococcus aureus [29])?
Its MIC90 is 8 µg/mL (≈ 19.9 µM).

What about the MIC (Streptococcus pneumoniae [30]) of the same molecule?
The MIC was 0.25 µg/mL (≈ 0.623 µM).
